Measurements from ChEMBL document CHEMBL1131742, “Design of scytalone dehydratase inhibitors as rice blast fungicides: derivatives of norephedrine” (Bioorg Med Chem Lett, 1999).
≈ marks a conversion by molar mass, not a printed value.

Legend:
rice = test: Concentration that affords 90% control of blast disease on rice plants in greenhouse assay; format: functional
Outline: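 Foliar greenhouse test on rice plants against blast disease; compounds applied over a range of concentrations, and the concentration giving 90% disease control was derived from the dose-response data.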

Scytalone dehydratase = target: T1, Scytalone dehydratase (Magnaporthe oryzae (strain 70-15 / FGSC 8958) (Rice blast fungus)(Pyricularia oryzae), UniProt P56221); set-up: species or system Pyricularia grisea
T1 sequence (P56221 whole entry): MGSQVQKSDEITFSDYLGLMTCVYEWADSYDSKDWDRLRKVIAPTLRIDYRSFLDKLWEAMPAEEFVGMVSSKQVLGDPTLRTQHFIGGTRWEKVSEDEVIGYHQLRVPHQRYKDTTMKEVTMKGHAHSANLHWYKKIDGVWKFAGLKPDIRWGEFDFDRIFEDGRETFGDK

Compound	ED90 (rice)	Ki (Scytalone dehydratase)
CCC(C#N)C(=O)N[C@H](C)COc1cc(F)ccc1F (stereo partly drawn)	> 200 µg/mL	5.5 nM
CC(C)C(C#N)C(=O)N[C@H](C)[C@@H](Oc1cc(F)ccc1F)c1ccccc1 (stereo partly drawn)	100 µg/mL (≈ 269 µM)	0.076 nM
C[C@H](COc1cc(F)ccc1F)NC(=O)C(C#N)C1CC1 (stereo partly drawn)	50 µg/mL (≈ 170 µM)	1.1 nM
CCC(C#N)C(=O)N[C@H](C)[C@@H](Oc1ccccc1C#N)c1ccccc1 (stereo partly drawn)	10 µg/mL (≈ 28.8 µM)	0.07 nM
CC(C)C(C#N)C(=O)N[C@H](C)COc1cc(F)ccc1F (stereo partly drawn)	10 µg/mL (≈ 33.7 µM)	0.27 nM
CCC(C#N)C(=O)N[C@H](C)[C@@H](Oc1cc(Br)ccc1C#N)c1ccccc1 (stereo partly drawn)	50 µg/mL (≈ 117 µM)	0.034 nM
CC(C)C(C#N)C(=O)N[C@H](C)[C@@H](Oc1ccccc1C#N)c1ccccc1 (stereo partly drawn)	25 µg/mL (≈ 69.2 µM)	0.038 nM
CC(C)C(C#N)C(=O)N[C@H](C)[C@@H](Oc1cc(F)ccc1C#N)c1ccccc1 (stereo partly drawn)	25 µg/mL (≈ 65.9 µM)	0.034 nM
C[C@@H](NC(=O)C(C#N)C(C)(C)C)[C@@H](Oc1ccccc1C#N)c1ccccc1 (stereo partly drawn)	200 µg/mL (≈ 533 µM)	0.14 nM
C[C@H](COc1cc(F)ccc1F)NC(=O)C(C#N)C(C)(C)C (stereo partly drawn)	6 µg/mL (≈ 19.3 µM)	–
C[C@H](COc1cc(F)ccc1F)NC(=O)[C@H](C#N)C(C)(C)C	–	0.02 nM
C[C@@H](NC(=O)C(C#N)C1CC1)[C@@H](Oc1cc(F)ccc1F)c1ccccc1 (stereo partly drawn)	2 µg/mL (≈ 5.4 µM)	0.014 nM
CCC(C#N)C(=O)N[C@H](C)[C@@H](Oc1cc(F)ccc1C#N)c1ccccc1 (stereo partly drawn)	50 µg/mL (≈ 137 µM)	0.021 nM
CCC(C#N)C(=O)N[C@H](C)[C@@H](Oc1cc(Cl)ccc1C#N)c1ccccc1 (stereo partly drawn)	10 µg/mL (≈ 26.2 µM)	0.031 nM
CCC(C#N)C(=O)N[C@H](C)[C@@H](Oc1cc(F)ccc1F)c1ccccc1 (stereo partly drawn)	2 µg/mL (≈ 5.58 µM)	0.02 nM
